# In the library only some 2.9% were active in any assay of this set; here they are far more common.
# ATG4B inh = blocks human ATG4B protease cleavage of LC3 substrate; AID 504462; Q9Y4P1; 340,000 tested, 0.51% active; ATG4B cleavage of LC3-PLA2, NBD-HPC fluorescence, 1 h; inhibition, % at 8.33 µM; in the data active = inhibition above about 40%
# MEKK3 PB1 HTS = raises or lowers MEK5 binding to the human MEKK3 PB1 domain. bead-based flow cytometry, Alexa488-MEK5 binding to MEKK3; actives lie on both sides; 0 = blocked by unlabeled MEK5, 100 = vehicle. binding response (% of control), % at 10 µM. Q99759. 290,000 tested, 1.4% active;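 active = binding response more than 3 SD above or below the average of its plate-row segment, actives on both sides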;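 also: Alexa488 bead fluorescence after subtracting the streptavidin-only scavenger bead signal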
# Dynein cargo inh = blocks dynein driven cargo transport along microtubules; 3617.4 mouse cells, GR-EGFP nuclear translocation imaging; test concentration mostly 20 µM; stimulated with dexamethasone, 1 µM; stronger effect = lower value; z-score, hits read low; 220,000 tested, 0.47% active;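 active = plate z-score of nuclear minus cytoplasmic receptor signal below a set negative limit, without overly bright fluorescence or cell loss, cut at about -3.5 in these data, passing the limit was not always enough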;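 also: z-score of nuclear minus cytoplasmic ring GR-EGFP intensity difference per well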
#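 medium = tetracycline-free induction medium containing charcoal-stripped FBS | also added = 1.0 µM final dexamethasone stimulus | schedule = 48 h induction, 1 h compound, 30 min dex at 37 °C | technique = fixed, Hoechst-stained cells imaged at 10x for EGFP | measure = GR-EGFP nuclear translocation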
# B2AR ag = human beta-2 adrenergic receptor agonism by FAP. P07550. Am2.2-beta2AR cells, FAP receptor internalization, flow cytometry. response, % (concentration not given with the values). 340,000 tested, 0.43% active;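 active = response above a set limit, near 3 SD of response in nonfluorescent compounds, cut at about 42% in these data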
# Target sequence (P07550 whole entry, looked up): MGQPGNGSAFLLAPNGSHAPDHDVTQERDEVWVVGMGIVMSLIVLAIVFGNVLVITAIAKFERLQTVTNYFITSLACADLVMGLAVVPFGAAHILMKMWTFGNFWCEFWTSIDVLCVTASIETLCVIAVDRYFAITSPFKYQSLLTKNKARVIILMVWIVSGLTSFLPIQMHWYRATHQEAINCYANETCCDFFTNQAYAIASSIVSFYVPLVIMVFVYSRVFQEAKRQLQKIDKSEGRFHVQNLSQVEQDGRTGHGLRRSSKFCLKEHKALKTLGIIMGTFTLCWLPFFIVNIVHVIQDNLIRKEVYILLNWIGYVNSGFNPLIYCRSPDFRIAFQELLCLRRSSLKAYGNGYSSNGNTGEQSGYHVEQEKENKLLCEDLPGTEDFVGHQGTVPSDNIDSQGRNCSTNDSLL
# MEKK2mut PB1 HTS = signal of MEK5 binding to mutant human MEKK2 PB1 domain | bead flow cytometry, Alexa488-MEK5 binding to MEKK2 mutant | percent response, % at 10 µM | 290,000 tested, 0.35% active; in the data active = percent response above about 24%, passing the limit was not always enough
# MEKK2 WT-MEK5 = raises or lowers MEK5 binding to wildtype human MEKK2 PB1 domain. AID 1531. Q9Y2U5. 290,000 tested, 1.1% active. binding response (% of control), % at 10 µM. bead flow cytometry, Alexa488-MEK5 binding to MEKK2 WT; actives lie on both sides; in the data active = binding response below about 67% or above about 130%
# MEKK2wt confirm = raises or lowers MEK5 binding to wildtype human MEKK2, retest. shares compounds with MEKK3 PB1 HTS. bead flow cytometry, Alexa488-MEK5 binding to MEKK2 WT; actives lie on both sides. binding response (% of control), % at 10 µM. 5,900 tested, 2.4% active. AID 1892; in the data active = binding response below about 16% or above about 210%; inactive = in between
# MEKK2mut confirm = signal of MEK5 binding to mutant human MEKK2, retest; shares compounds with MEKK3 PB1 HTS; bead flow cytometry, Alexa488-MEK5 binding to MEKK2 mutant; percent response, % at 10 µM; 5,900 tested, 2% active; in the data active = percent response mostly above about 71%, no sharp cut-off; inactive = mostly below about 38%;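 also: higher means compound restores mutant binding toward wildtype level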
# MEKK3-MEK5 inh = confirmation of inhibitors of MEK5 binding to human MEKK3 | shares compounds with MEKK3 PB1 HTS | bead flow cytometry, Alexa488-MEK5 binding to MEKK3; stronger effect = lower value | binding response (% of control), % at 10 µM | 5,900 tested, 1.8% active;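 active = binding response below 72% of control, or above a set upper limit, though filed actives all read lower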;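 also: 100% = DMSO only wells and 0% = binding blocked by excess unlabeled MEK5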
# Numbers without * were called inactive; nt = not tested or not shown; [ ] = dose if it differs, or a comment.
SMILES,ATG4B inh,MEKK3 PB1 HTS,Dynein cargo inh,B2AR ag,MEKK2mut PB1 HTS,MEKK2 WT-MEK5,MEKK2wt confirm,MEKK2mut confirm,MEKK3-MEK5 inh
CN(C)CCCN(C(=O)c1ccc(S(=O)(=O)N2CCOCC2)cc1)c1nc2ccc(F)cc2s1,-8.0,92.0,nt,9.2,-1.0,106.0,nt,nt,nt
Cc1ccc(CCN2CC(C(=O)NCCN3CCCCCC3)CC2=O)cc1 (stereo unspecified),-3.0,107.0,-1.3,1.9,62.0*,161.0*,151.0,72.0*,108.0
CCN(c1ccc(C(=O)CSc2nnc(C3CC3)n2C2CC2)cc1)S(C)(=O)=O,-0.1,nt,nt,-8.1,nt,nt,nt,nt,nt
COc1ccc(NC(=S)N2CCC(c3nc4ccccc4o3)CC2)c(OC)c1,-5.2,104.0,0.733,1.4,-12.0,89.0,nt,nt,nt
Cc1ccc(C([O-])=C(C(=S)NCc2ccccc2)[n+]2cccc(CO)c2)cc1[N+](=O)[O-],1.3,nt,nt,11.5,nt,nt,nt,nt,nt
COc1ccc(OC)c(NC(=O)CSc2nnnn2-c2ccc3c(c2)OCO3)c1,0.6,128.0*,-0.619,5.2,12.0,116.0,98.0,-2.0,96.0
CCOC(=O)/C(C)=C1\NC(C)(C)Cc2ccccc21,4.0,96.0,-0.0501,5.0,-3.0,96.0,nt,nt,nt
Cc1ccc(N2CC(C(=O)N/N=C/c3sccc3C)CC2=O)cc1 (stereo unspecified),5.9,135.0*,0.0643,-0.1,0.0,104.0,93.0,-2.0,100.0
O=C(c1ccc(N2CCCCC2)c([N+](=O)[O-])c1)N1CCOCC1,-1.0,95.0,-0.272,-13.8,-6.0,91.0,nt,nt,nt
COCCNC(=O)c1ccc2c(c1)ncn2-c1cccc(C)c1,-2.2,103.0,nt,-1.6,4.0,105.0,nt,nt,nt
COc1ccc(OC)c(NC(=O)c2csc(Cl)c2OC)c1,17.4,104.0,nt,10.5,7.0,104.0,nt,nt,nt
COc1ccc(OCCC(=O)N2CCN(C)CC2)cc1,-1.9,114.0,nt,4.5,25.0*,113.0,103.0,0.0,102.0
CCN(Cc1ccncc1)C(=O)CCc1nnc(CCc2ccccc2OC)o1,-8.5,70.0*[inhibitor],-0.624,-1.4,-8.0,80.0,99.0,-6.0,101.0
O=C(COC(=O)CCC(=O)c1cccs1)Nc1ccc(F)c(F)c1F,-1.2,nt,nt,-0.1,nt,nt,nt,nt,nt
CCOC(=O)c1[nH]c2ccccc2c1NC(=O)C1CCCCC1,6.8,76.0*[inhibitor],-0.0236,-0.3,-12.0,83.0,99.0,-4.0,101.0
CC(C)CCN1CC(C(=O)NCc2ccc(F)cc2)CC1=O (stereo unspecified),-0.1,105.0,-1.05,7.1,2.0,105.0,nt,nt,nt
COc1ccccc1CNC(=O)C(=O)NCC1OCCCN1S(=O)(=O)c1ccc(F)cc1C (stereo unspecified),-10.1,97.0,nt,3.3,5.0,105.0,nt,nt,nt
COc1ccc(C2=NOC(C)(c3nnc(-c4ccc(F)cc4)o3)C2)cc1 (stereo unspecified),-8.0,81.0*[inhibitor],-1.16,-3.2,-2.0,96.0,97.0,-10.0,95.0
Cc1ccc2[nH]c(=O)c(COC(=O)C3CCCCC3)cc2c1,-3.3,129.0*,-0.263,1.9,21.0,119.0,97.0,-18.0,96.0
CCOC(=O)CCC(=O)NCc1ccc2c(c1)cc(C)n2C,-3.5,74.0*[inhibitor],-0.0427,0.1,-4.0,77.0,98.0,2.0,98.0
Cc1ccc(S(=O)(=O)N(Cc2ccc(F)cc2)Cc2ccco2)cc1,29.5,108.0,-0.569,-0.9,12.0,107.0,nt,nt,nt
CC[n+]1c(/C=C/c2c[nH]c3ccccc23)ccc2cc(C)ccc21,15.2,87.0,-1.12,nt,119.0*,nt,163.0,30.0,104.0
CC(NC(=S)NCCc1ccccc1)C(c1cccs1)N1CCN(Cc2ccccc2)CC1 (stereo unspecified),-5.6,81.0,2.37,8.8,14.0,138.0*,148.0,35.0,113.0
CN(Cc1ccccc1)C(=O)c1ccc(NC(=O)Cc2ccc(NC(=O)C3CCCN(S(=O)(=O)c4cccc([N+](=O)[O-])c4)C3)cc2)cc1 (stereo unspecified),-9.2,nt,nt,1.5,nt,nt,nt,nt,nt
Cn1cc(CNC(=O)c2sc3cccc(Cl)c3c2Cl)cn1,-21.3,131.0*,-0.821,-8.6,11.0,102.0,96.0,2.0,101.0
SMILES,ATG4B inh,MEKK3 PB1 HTS,Dynein cargo inh,B2AR ag,MEKK2mut PB1 HTS,MEKK2 WT-MEK5,MEKK2wt confirm,MEKK2mut confirm,MEKK3-MEK5 inh
CN(C(=O)COC(=O)CNC(=O)c1cccs1)c1c(N)n(Cc2ccccc2)c(=O)[nH]c1=O,-2.7,nt,nt,-3.5,nt,nt,nt,nt,nt
Cc1oc2ccc(OCC(N)=O)cc2c1C(=O)OC(C)C,5.8,96.0,-1.19,19.0,-4.0,98.0,nt,nt,nt
CCn1c(C)nc2cc(C(=O)NNC(=S)Nc3ccc(F)cc3)ccc21,-2.6,103.0,1.11,4.1,8.0,101.0,nt,nt,nt
COc1ccc(CC(=O)NNC(=O)c2ccco2)cc1OC,6.3,100.0,nt,3.5,-3.0,99.0,nt,nt,nt
CC(=O)c1ccc(N2CCN(C(=S)NCc3ccco3)CC2)cc1,1.4,46.0*[inhibitor],-1.07,-4.3,-16.0,53.0,93.0,-27.0,92.0
O=C(N/N=C/c1c(O)n(-c2ccc(Cl)cn2)c(=O)c2ccccc12)c1ccncc1,11.2,135.0*,-0.694,5.7,0.0,107.0,100.0,1.0,104.0
CCS(=O)(=O)Nc1cccc(C2=NN(S(=O)(=O)c3ccc(F)cc3)C(c3cccs3)C2)c1 (stereo unspecified),-12.2,103.0,-0.646,32.9,2.0,101.0,nt,nt,nt
COc1ccccc1N1CCN(C(=O)c2ccc(CSc3ccccc3)cc2)CC1,11.2,128.0*,-0.263,-5.7,0.0,107.0,100.0,1.0,104.0
COc1ccc(-c2nnc(-c3ccc(N(C)C)cc3)o2)cc1,-19.6,98.0,1.52,12.1,1.0,101.0,nt,nt,nt
COC(=O)CSc1nnc2cc(C)c3ccccc3n12,1.2,46.0*[inhibitor],0.131,-2.4,-12.0,41.0*[inhibitor],100.0,-4.0,99.0
Brc1ccc(-c2nnc3ccc(N4CCN(c5ccccc5)CC4)nn23)cc1,1.2,0.0*[inhibitor],-1.03,10.2,-21.0,-1.0*[inhibitor],98.0,-8.0,101.0
COc1ccc(NC(=O)N2CCN(c3cccc(C(F)(F)F)c3)CC2)cc1,7.7,0.0*[inhibitor],-0.28,4.6,-21.0,0.0*[inhibitor],97.0,-4.0,101.0
CC1=CC(=O)C(C(C)=Nc2cccc(Cl)c2)C(=O)O1 (stereo unspecified),1.4,nt,nt,-6.4,nt,nt,nt,nt,nt
COc1cc(S(=O)(=O)N2CCOCC2)ccc1NC(=O)COC(=O)c1ccc(Cl)nc1,-7.7,nt,nt,5.8,nt,nt,nt,nt,nt
CCCN(Cc1cc2cc(C)ccc2[nH]c1=O)S(C)(=O)=O,-6.5,128.0*,0.371,10.2,5.0,120.0,101.0,3.0,103.0

# Assay outcomes as filed in PubChem BioAssay.
